How the values were obtained:
786-0 = assay: Cytotoxicity against human 786-O cells assessed as reduction in cell viability measured after 72 hrs by CCK8 assay; type: functional, cell-based; settings: 786-0, 72 h
In short: (§1)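 Cells were grown in 10% FBS medium: MEM for ACHN, RPMI1640 for OS-RC-2 and 786-O, DMEM for HK-2. They were seeded at 400–800 cells/well in 384-well plates and treated with a range of compound concentrations or solvent control, with sorafenib as positive control. After 72 h, CCK-8 absorbance was read at 450 nm in triplicate, and IC50 was taken from dose-response curves.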

OS-RC-2 = assay: Cytotoxicity against human OS-RC2 cells assessed as reduction in cell viability measured after 72 hrs by CCK8 assay; type: functional, cell-based; settings: OS-RC-2, 72 h; in short: as §1
ACHN [1] = assay: Cytotoxicity against human ACHN cells assessed as reduction in cell viability measured after 72 hrs by CCK8 assay; type: functional, cell-based; in short: as §1
ACHN [2] = assay: Cytotoxicity against human ACHN cells harboring shPRDX1 gene assessed as reduction in cell viability measured after 72 hrs by CCK8 assay; type: functional, cell-based
In short: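 Transfectants were selected with puromycin (1 μg/mL), and knockdown was confirmed by immunoblot. Viability was read by CCK-8 after 72 h of compound exposure in 384-well plates at 400–800 cells/well in MEM with 10% FBS, and IC50 was taken from dose-response curves.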

HK-2 = assay: Cytotoxicity against human HK2 cells assessed as reduction in cell viability measured after 72 hrs by CCK8 assay; type: cell-based; settings: HK-2, 72 h; in short: as §1
[3] = Homo sapiens, ACHN, 72 h, read-out: IC50

Compound	IC50 (786-0)	IC50 (OS-RC-2)	IC50 (ACHN [1])	IC50 (ACHN [2]; achn)	IC50 (HK-2)	IC50 (ACHN [2]; [3])
COc1nc(C/C=C(\C)C/C=C/C=C/[C@@H](C)[C@@H](O[C@@H]2O[C@H](CO)[C@@H](O)[C@H](O)[C@H]2O)/C(C)=C/CO)c(C)c(O)c1OC	28 µM	79 µM	2.5 µM			
C/C=C(\C)[C@H](O[C@@H]1O[C@H](CO)[C@@H](O)[C@H](O)[C@H]1O)[C@H](C)/C=C/C=C/C/C(C)=C/Cc1nc(OC)c(OC)c(O)c1C	0.99 µM	2.6 µM	0.31 µM			
COc1nc(C/C=C(\C)C/C=C/C(C)=C/[C@@H](C)[C@@H](O[C@@H]2O[C@H](CO)[C@@H](O)[C@H](O)[C@H]2O)/C(C)=C/CO)c(C)c(O)c1OC	> 100 µM	> 100 µM	7.21 µM	Not Active	> 100 µM	
C/C=C(\C)C(=O)[C@H](C)/C=C(C)/C=C/C/C(C)=C/Cc1nc(OC)c(OC)c(O)c1C	> 100 µM	22 µM	> 100 µM			> 100 µM
COc1nc(C/C=C(\C)C/C=C/C(C)=C/[C@@H](C)[C@@H](O[C@@H]2O[C@H](CO[C@H]3O[C@H](CO)[C@H](O)[C@H](O)[C@H]3O)[C@@H](O)[C@H](O)[C@H]2O)/C(C)=C/CO)c(C)c(O)c1OC	> 100 µM	> 100 µM	> 100 µM		> 100 µM	
COc1nc(C/C=C(\C)C/C(C)=C/C(C)=C/[C@@H](C)[C@@H](O)[C@]2(C)O[C@H]2C)c(C)c(O)c1OC	> 100 µM	22 µM	> 100 µM		> 100 µM	> 100 µM
C/C=C(\C)[C@H](O)[C@H](C)/C=C(C)/C=C(\C)C/C(C)=C/Cc1nc(OC)c(OC)c(O)c1C	50 µM	17 µM	14 µM		45 µM	68 µM
C/C=C/[C@H](O)[C@H](C)/C=C(C)/C=C/C/C(C)=C/Cc1nc(OC)c(OC)c(O)c1C	> 100 µM	11 µM	4.1 µM			11 µM
C/C=C(\C)[C@H](O[C@@H]1O[C@H](CO[C@H]2O[C@H](CO)[C@@H](O)[C@H](O)[C@H]2O)[C@@H](O)[C@H](O)[C@H]1O)[C@H](C)/C=C(C)/C=C/C/C(C)=C/Cc1nc(OC)c(OC)c(O)c1C	> 100 µM	> 100 µM	21 µM		> 100 µM	
COc1nc(C/C=C(\C)C/C(C)=C/C(C)=C/[C@@H](C)[C@@H](O)/C(C)=C/[C@](C)(O)[C@@H](C)O)c(C)c(O)c1OC	> 100 µM	5.3 µM	2.4 µM		44 µM	8.2 µM
COc1nc(C/C=C(\C)C[C@H](O)[C@H](OC)/C(C)=C/[C@@H](C)[C@@H](O[C@@H]2O[C@H](CO)[C@@H](O)[C@H](O)[C@H]2O)/C(C)=C/CO)c(C)c(O)c1OC	> 100 µM	> 100 µM	60 µM			
C/C=C(\C)[C@H](O[C@@H]1O[C@H](CO)[C@@H](O)[C@H](O)[C@H]1O)[C@H](C)/C=C(C)/C=C/C/C(C)=C/Cc1nc(OC)cc(O)c1C	15 µM	14 µM	3.8 µM			
C/C=C(\C)[C@H](O[C@@H]1O[C@H](CO)[C@@H](O)[C@H](O)[C@H]1O)[C@H](C)/C=C(\C)[C@@H](OC)[C@@H](O)C/C(C)=C/Cc1nc(OC)c(OC)c(O)c1C	> 100 µM	> 100 µM	2.4 µM			
C/C=C(\C)[C@H](O[C@@H]1O[C@H](CO[C@H]2O[C@H](CO)[C@H](O)[C@H](O)[C@H]2O)[C@@H](O)[C@H](O)[C@H]1O)[C@H](C)/C=C(C)/C=C/C/C(C)=C/Cc1nc(OC)c(OC)c(O)c1C	> 100 µM	> 100 µM	4.5 µM		> 100 µM	9 µM
C/C=C(\C)[C@H](O[C@@H]1O[C@H](CO)[C@@H](O)[C@H](O)[C@H]1O)[C@H](C)/C=C(C)/C=C/C/C(C)=C/Cc1nc(OC)c(OC)c(O[C@@H]2O[C@H](CO)[C@@H](O)[C@H](O)[C@H]2O)c1C	> 100 µM	> 100 µM	28 µM		1.1 µM	
COc1nc(C/C=C(\C)C/C=C/C(C)=C/[C@@H](C)[C@@H](O[C@@H]2O[C@H](CO[C@H]3O[C@H](CO)[C@@H](O)[C@H](O)[C@H]3O)[C@@H](O)[C@H](O)[C@H]2O)/C(C)=C/CO)c(C)c(O)c1OC	> 100 µM	> 100 µM	23 µM		> 100 µM	58 µM
COc1nc(C/C=C(\C)C/C(C)=C/C(C)=C/[C@@H](C)[C@@H](O)/C(C)=C/[C@@](C)(O)[C@H](C)O)c(C)c(O)c1OC	> 100 µM	4.1 µM	3.8 µM		63 µM	13 µM
COc1nc(C/C=C(\C)C/C=C/C(C)=C/[C@@H](C)[C@@H](O[C@@H]2O[C@H](CO)[C@@H](O)[C@H](O)[C@H]2O)[C@@]2(C)O[C@@H]2C)c(C)c(O)c1OC	19 µM	30 µM	2.8 µM			
